# KCC2 mod = modulates chloride dependent transport by human KCC2 | KCC2 cells, thallium flux FluoZin-2 fluorescence | Q9H2X9 | AID 1456 | 190,000 compounds, 2.2% hits | B-score of Tl+ flux slope (higher = more flux/activation; lower = inhibition) at 10 µM;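 active = thallium flux slope and its plate-corrected score both differing from the plate sample mean at a set confidence after two filtering rounds, in either direction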;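 also: slope of fluorescence scaled to starting intensity during 10 to 20 s after thallium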
# Pf gamet viab = inhibitors of late stage P. falciparum gametocyte viability | 150,000 compounds, 0.065% hits | AID 743093 | P. falciparum stage V gametocytes, ATP luminescence, 24 h | inhibition, % at 10.9 µM;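 active = inhibition above the mean plus 3 SD of compounds within the control limits, set per campaign, cut at about 38% in these data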;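 also: 0% = DMSO wells and 100% = medium only without gametocytes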
# WT yeast gro inh = growth inhibition of WT yeast, mitochondrial fusion screen; mitochondrial fusion phenotypic screen, WT strain; inhibition, % at 10 µM; 190,000 compounds, 2.1% hits; AID 1362; in the data active = inhibition above about 58%; tested in S. cerevisiae
# MT stabilize HCS = microtubule stabilizers in HeLa cells | 200,000 compounds, 0.83% hits | % tubulin-high responders, % at 10 µM | HeLa tubulin immunostaining HCS, 24 h; share of cells brighter than vehicle mean+2SD | AID 2205;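 active = plate Z-score above 3 for both tubulin-high and condensed-nucleus cell shares, with cell loss under 80%, at 10 µM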;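 also: anti alpha tubulin signal scored within the nucleus-defined area of each cell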
# b-catenin transl = alters nuclear translocation of beta-catenin in HeLa cells. immunofluorescence imaging. nuclear translocation activity, % at 5 µM. 190,000 compounds, 0.3% hits. AID 1665;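 active = nuclear translocation activity above 50% at 5 µM, with a well cell count of 50 or more; inconclusive = wells under 50 cells across six images, flagged as toxic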;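 also: per-cell ratio of nuclear to cytoplasmic median beta-catenin stain intensity; plate controls were DMSO negative control for no effect and GSK-3 inhibitor IX positive control for full effect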
#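 System: HeLa cells, endogenous beta-catenin; compound dosing: 5 µM primary single dose, 0.1% DMSO, 0.02–20 µM confirmation series; incubation: 24 h compound exposure at 37°C, 5% CO2; signal: beta-catenin immunofluorescence imaging with DAPI; evaluation: % activation, nuclear-to-cytoplasmic median beta-catenin signal ratio per cell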
# KCC2 sec1 = KCC2 (human) modulation, secondary assay; shares compounds with KCC2 mod; HEK293-KCC2, thallium flux, FluoZin2 fluorescence; hits give high values; normalised thallium flux (F/F0 slope) at 10 µM; 3,700 compounds, 15% hits;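 active = thallium flux slope above the same plate's solvent-only control mean plus 3 SD; inconclusive = the two replicate wells disagree; inactive = no significant difference from solvent-only control wells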
# KCC2 bumet counter = thallium flux despite bumetanide block in KCC2 cells, secondary assay 3; normalized thallium flux at 10 µM; HEK293-KCC2 + bumetanide/ouabain, thallium flux FluoZin2; hits give high values; shares compounds with KCC2 mod; 3,700 compounds, 49% hits; AID 1714;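 active = thallium entry rate above the same plate's blocked-transporter control wells by more than 3 SD; inconclusive = the two repeat wells disagree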;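 also: raw slope of fluorescence over initial fluorescence between 10 and 20 s after thallium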
# KCC2 sec2 = KCC2 (human) modulation, second secondary assay. HEK293-KCC2, thallium flux FluoZin2 fluorescence; actives lie on both sides; F/F0 rise rate, 10–20 s post-thallium. shares compounds with KCC2 mod. normalized thallium flux at 10 µM. AID 1715. 3,700 compounds, 23% hits;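 active = thallium flux slope more than 3 SD above or below the plate's solvent-only control mean, mostly below; inconclusive = the two repeat wells disagreed; inactive = no significant shift from solvent-only controls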;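 also: raw slope with 0.1% DMSO as baseline and bumetanide as block control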
# HEK counter1 = counter-screen for KCC2 modulators: effect in parental HEK293 cells; shares compounds with KCC2 mod; thallium flux FluoZin2, ouabain; baseline-ratio fluorescence slope, 10–20 s after thallium; thallium flux rate (normalised fluorescence) at 10 µM; 3,700 compounds, 46% hits;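 active = thallium flux rate significantly above the same plate's solvent-only control wells, beyond their mean plus 3 SD; inconclusive = the two replicate wells gave conflicting results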
# KCC2 ouabain = confirmation of human KCC2 modulators with ouabain; shares compounds with KCC2 mod; HEK293-KCC2, thallium flux FluoZin2 fluorescence; bidirectional: low = inhibitor, high = activator; raw Tl+ flux slope (below DMSO = inhibition, above = activation) at 10 µM; 3,700 compounds, 48% hits;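 active = thallium flux slope beyond 3 SD from same-plate DMSO control mean in most replicates, usually higher, sometimes lower; inconclusive = repeat tests gave conflicting results; inactive = no significant difference from controls in most replicates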;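 also: slope of initial-normalized fluorescence between seconds 10 and 20 after thallium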
# HEK counter2 = counter-screen for KCC2 modulators: effect in parental HEK293 cells | shares compounds with KCC2 mod | thallium flux FluoZin-2 fluorescence slope | thallium flux slope at 10 µM | 3,700 compounds, 33% hits | AID 1718;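 active = thallium flux slope above the same plate's solvent-control mean plus 3 SD in both duplicate wells; inconclusive = duplicate wells that disagreed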;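 also: run without ouabain in cells lacking the KCC2 cotransporter; slope of fluorescence scaled to its starting value between 10 and 20 s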
# * marks the source's active call; other numbers are inactive results; i = inactive; ? = inconclusive; . = not tested or not shown. In the library only some 4% were active in any assay of this set; here they are far more common.
SMILES,KCC2 mod,Pf gamet viab,WT yeast gro inh,MT stabilize HCS,b-catenin transl,KCC2 sec1,KCC2 bumet counter,KCC2 sec2,HEK counter1,KCC2 ouabain,HEK counter2
O=c1c(C=NCc2cccs2)c(O)n(C2CCCCC2)c(=O)n1C1CCCCC1,-3.01*,8.9,-17.6,0.8,.,?,0.00445,0.03,0.00719,0.0195,0.0103
O=C1CSC2N1CCNC21CCCCC1 (configuration not stated),-0.0324,.,29.1,5.6,-3.3,.,.,.,.,.,.
CS(=O)(=O)NNP(=O)(NNS(C)(=O)=O)NC(=O)c1ccc(Br)cc1,.,10.7,.,.,-1.3,.,.,.,.,.,.
O=c1[nH]c(=S)[nH]c(O)c1N=Nc1ccc(OC(F)F)cc1,42.1*,-2.3,13.3,9.4,0.5,?,0.0732*,0.0353,0.0106*,0.0692*,0.0111
O=C(c1ccccc1)C1NC1c1ccccc1 (configuration not stated),0.761,0.6,.,.,-3.1,.,.,.,.,.,.
COc1cc2c3c(c1OC)-c1cc(O)ccc1CC3NCC2 (configuration not stated),-1.18,-15.3,4.7,1.3,-5.6,.,.,.,.,.,.
C=CCn1c(O)c(C=NC2CCN(Cc3ccccc3)CC2)c(=O)[nH]c1=O,0.00673,8.4,.,.,0.0,.,.,.,.,.,.
CCCCCCn1c(O)c(C=NC2CCN(Cc3ccccc3)CC2)c(=O)[nH]c1=O,.,.,16.9,0.8,1.3,0.0184,0.00465,?,0.00697,0.0154,0.00956
CC(C)NC(C)C(=O)c1ccc2ccccc2c1 (configuration not stated),1.4,.,-1.9,3.2,3.3,.,.,.,.,.,.
O=C1N(CN2CCOCC2)c2ccccc2C1(O)c1c[nH]c2ccccc12 (configuration not stated),.,23.6,8.8,0.8,-1.1,0.00908,?,0.0295,0.00737,0.0209,0.0105
CCN(CC)CC(O)c1ccc(C2CCCC2)cc1 (configuration not stated),1,19.7,-0.6,3.1,-2.3,.,.,.,.,.,.
CC(NC(C)(C)C)C(=O)c1cccc(Cl)c1 (configuration not stated),7.67*,.,2.0,2.3,.,0.00579,0.00426,0.0285,0.00709,0.0177,0.00943
CN1CCN(Cc2nc3ccccc3n2C)CC1,6.86*,5.8,-20.2,1.7,-5.1,0.00615,0.00473,?,0.00788,?,0.0109
COc1cccc(-c2nc(CS(=O)CC(=O)N3CCC4(CC3)OCCO4)c(C)o2)c1 (configuration not stated),-5.47*,.,-1.2,5.7,-1.0,0.00707,0.00456,?,0.0066,0.0175,0.00973
COc1cc2c(cc1OC)-c1c(OC)c(OC)cc3c1[C@H](C2)[N+](C)(C)CC3,3.08*,11.4,-8.1,4.0,-2.9,0.00752,?,0.0295,0.00759,0.0183,0.0113
COc1ccc(N=Nc2c(O)[nH]c(=S)[nH]c2=O)cc1,-0.0118,24.5,4.3,1.3,0.0,.,.,.,.,.,.
CC(=O)NC1C(OC(=O)Cc2ccccc2)OC(COC(C)=O)C(OC(C)=O)C1OC(C)=O (configuration not stated),-0.0981,.,12.2,0.9,-1.6,.,.,.,.,.,.
O=c1c(C=NCCN2CCNCC2)c(O)n(C2CCCCC2)c(=O)n1C1CCCCC1,0.54,.,13.8,4.1,.,.,.,.,.,.,.
Nc1ccccc1C(=O)OCC(=O)N1CCc2ccccc21,.,.,-16.3,0.9,-0.1,0.00622,?,0.0302,?,0.0134*,0.0109
O=C1NC(=O)C(=Cc2coc3ccccc3c2=O)C(=O)N1,-4.07*,.,9.9,1.9,-1.7,0.00584,0.00577*,?,0.00592*,0.0144*,0.00991
O=C1NC(=O)C2=Cc3ccc(O)cc3OC2(O)N1 (configuration not stated),i,.,-1.6,3.9,-2.0,.,.,.,.,.,.

# Compound activity deposited in PubChem BioAssay by several laboratories.
